Data taken from ChEMBL document CHEMBL3774332, “Synthesis, biological evaluation and molecular modeling of pseudo-peptides based statine as inhibitors for human tissue kallikrein 5” (Eur J Med Chem, 2016).
pIC50, pKi: −log10 of the molar value. Calls of active or inactive are those of the source. The calls are words filed in the database; no cut-off is given here.

Experiments:
[1] = biological target: Kallikrein-6 (Homo sapiens) (UniProt Q92876); test: Inhibition of human KLK6 using Abz-KLRSSKQ-EDDnp as substrate at 10 to 100 uM preincubated for 5 mins followed by substrate addition by spectrofluorimetric analysis
Summary of the method: (§1)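 Residual-activity screen in 50 mM Tris–HCl, pH 7.5. Compound stocks in DMSO:H2O 1:1 were diluted to 10 µM final, and in some runs raised to 100 µM. Inhibitor was incubated with enzyme for 5 min at 37°C. Substrate was then added: Abz-KLRSSKQ-EDDnp for KLK1, KLK5 and KLK6, or Abz-KLYSSKQ-EDDnp for KLK7. Fluorescence was read at ex 320 nm, em 420 nm and compared with an inhibitor-free control.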

[2] = Solubility in aqueous buffer solution at >1 uM; assay type: physicochemical
Summary of the method: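 Solubility was tested in the aqueous assay buffer (50 mM Tris–HCl, pH 7.5) before enzymatic assays, at concentrations above 1.0 µM.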

[3] = biological target: Kallikrein-7 (Homo sapiens) (UniProt P49862); test: Inhibition of human KLK7 using Abz-KLYSSKQ-EDDnp as substrate at 10 to 100 uM preincubated for 5 mins followed by substrate addition by spectrofluorimetric analysis; summary of the method: as §1
Kallikrein-7 (Homo sapiens), sequence (P49862 30-253 limits assumed): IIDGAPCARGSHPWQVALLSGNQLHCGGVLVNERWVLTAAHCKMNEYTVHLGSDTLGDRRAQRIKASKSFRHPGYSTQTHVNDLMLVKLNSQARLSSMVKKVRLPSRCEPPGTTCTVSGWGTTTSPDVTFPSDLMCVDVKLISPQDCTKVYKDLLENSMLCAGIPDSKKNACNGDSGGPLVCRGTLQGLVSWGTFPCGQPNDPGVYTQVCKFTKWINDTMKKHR

[4] = biological target: Kallikrein-1 (Homo sapiens) (UniProt P06870); test: Inhibition of human KLK1 using Abz-KLRSSKQ-EDDnp as substrate at 10 to 100 uM preincubated for 5 mins followed by substrate addition by spectrofluorimetric analysis; summary of the method: as §1
Kallikrein-1 (Homo sapiens), sequence (P06870 25-262 limits assumed): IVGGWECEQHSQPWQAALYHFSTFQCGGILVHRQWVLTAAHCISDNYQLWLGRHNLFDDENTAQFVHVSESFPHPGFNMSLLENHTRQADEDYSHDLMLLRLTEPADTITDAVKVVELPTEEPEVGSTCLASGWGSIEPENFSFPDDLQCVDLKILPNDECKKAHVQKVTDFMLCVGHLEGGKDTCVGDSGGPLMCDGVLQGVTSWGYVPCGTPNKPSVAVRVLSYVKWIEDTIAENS

[5] = biological target: Kallikrein-5 (Homo sapiens) (UniProt Q9Y337); test: Inhibition of human KLK5 using Abz-KLRSSKQ-EDDnp as substrate at 10 to 100 uM preincubated for 5 mins followed by substrate addition by spectrofluorimetric analysis; summary of the method: as §1
[6] = biological target: Kallikrein-6 (Homo sapiens) (UniProt Q92876); test: Inhibition of human KLK6 using Abz-KLRSSKQ-EDDnp as substrate at >1 uM preincubated for 5 mins followed by substrate addition by spectrofluorimetric analysis
[7] = biological target: Kallikrein-5 (Homo sapiens) (UniProt Q9Y337); test: Inhibition of human KLK5 using Abz-KLRSSKQ-EDDnp as substrate at >1 uM preincubated for 5 mins followed by substrate addition by spectrofluorimetric analysis
[8] = biological target: Kallikrein-7 (Homo sapiens) (UniProt P49862); test: Inhibition of human KLK7 using Abz-KLYSSKQ-EDDnp as substrate at >1 uM preincubated for 5 mins followed by substrate addition by spectrofluorimetric analysis
[9] = biological target: Kallikrein-1 (Homo sapiens) (UniProt P06870); test: Inhibition of human KLK1 using Abz-KLRSSKQ-EDDnp as substrate at >1 uM preincubated for 5 mins followed by substrate addition by spectrofluorimetric analysis
[10] = biological target: Kallikrein-1 (Homo sapiens) (UniProt P06870); test: Inhibition of human KLK1 using Abz-KLRSSKQ-EDDnp as substrate at 10 uM preincubated for 5 mins followed by substrate addition by spectrofluorimetric analysis; summary of the method: as §1
[11] = biological target: Kallikrein-5 (Homo sapiens) (UniProt Q9Y337); test: Inhibition of human KLK5 using Abz-KLRSSKQ-EDDnp as substrate at 10 uM preincubated for 5 mins followed by substrate addition by spectrofluorimetric analysis; summary of the method: as §1
[12] = biological target: Kallikrein-6 (Homo sapiens) (UniProt Q92876); test: Inhibition of human KLK6 using Abz-KLRSSKQ-EDDnp as substrate at 10 uM preincubated for 5 mins followed by substrate addition by spectrofluorimetric analysis; summary of the method: as §1
Kallikrein-5 [13] = biological target: T1, Kallikrein-5 (Homo sapiens, UniProt Q9Y337); test: Inhibition of human KLK5 using Abz-KLRSSKQ-EDDnp as substrate preincubated for 5 mins followed by substrate addition by spectrofluorimetric analysis
T1 sequence (Q9Y337 whole entry): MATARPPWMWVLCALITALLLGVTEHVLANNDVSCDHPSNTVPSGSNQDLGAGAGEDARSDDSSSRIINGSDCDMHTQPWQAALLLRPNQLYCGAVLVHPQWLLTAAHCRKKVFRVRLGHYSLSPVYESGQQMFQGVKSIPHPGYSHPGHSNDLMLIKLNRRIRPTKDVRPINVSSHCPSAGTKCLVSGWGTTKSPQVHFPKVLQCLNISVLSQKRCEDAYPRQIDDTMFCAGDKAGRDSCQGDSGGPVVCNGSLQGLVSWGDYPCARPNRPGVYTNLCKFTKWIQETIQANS
Summary of the method: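 Assay in 50 mM Tris–HCl, pH 7.5, with 0.02 µg human KLK5 and inhibitor incubated 5 min at 37°C before adding Abz-KLRSSKQ-EDDnp. Fluorescence was read at ex 320 nm, em 420 nm. IC50 came from rates at five or more inhibitor concentrations across 0.01–1.0 µM. Values are means ± SD of three independent experiments.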

[14] = biological target: Kallikrein-7 (Homo sapiens) (UniProt P49862); test: Inhibition of human KLK7 using Abz-KLYSSKQ-EDDnp as substrate at 10 uM preincubated for 5 mins followed by substrate addition by spectrofluorimetric analysis; summary of the method: as §1
Kallikrein-5 [15] = biological target: T1, Kallikrein-5; test: Competitive inhibition of human KLK5 using Abz-KLRSSKQ-EDDnp as substrate preincubated for 5 mins followed by substrate addition by Lineweaver-Burk plot analysis
Summary of the method: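 Human KLK5 (0.02 µg) was preincubated with inhibitor for 5 min at 37°C in 50 mM Tris–HCl, pH 7.5. Reaction was started with FRET substrate Abz-KLRSSKQ-EDDnp and read by fluorescence (ex 320 nm, em 420 nm). Initial rates were measured without inhibitor and at four inhibitor concentrations. Ki was taken as the x-intercept of 1/V0 versus inhibitor concentration at constant substrate. Mode was assigned from Lineweaver–Burk plots.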

| inhibition [1] | solubility [2] | inhibition [3] | inhibition [4] | inhibition [5] | inhibition [6] | inhibition [7] | inhibition [8] | inhibition [9] | inhibition [10] | inhibition [11] | inhibition [12] | pIC50 (Kallikrein-5 [13]) | inhibition [14] | pKi (Kallikrein-5 [15]) | Compound |
| --- | --- | --- | --- | --- | --- | --- | --- | --- | --- | --- | --- | --- | --- | --- | --- |
| inactive | soluble | inactive | inactive | inactive | – | – | – | – | – | – | – | – | – | – | CC(C)[C@H](NC(=O)C[C@H](O)[C@H](Cc1ccccc1)NC(=O)OC(C)(C)C)C(=O)O |
| – | Insoluble | – | – | – | inactive | inactive | inactive | inactive | – | – | – | – | – | – | CC(C)[C@H](NC(=O)C[C@H](O)[C@H](Cc1ccccc1)NC(=O)OC(C)(C)C)C(=O)N[C@H]1CO[C@H]2[C@@H]1OC[C@H]2OCc1ccccc1 |
| inactive | soluble | inactive | inactive | inactive | – | – | – | – | – | – | – | – | – | – | CC(C)(C)OC(=O)N[C@@H](Cc1ccccc1)[C@@H](O)CC(=O)N1CCC[C@H]1C(=O)O |
| inactive | soluble | inactive | inactive | inactive | – | – | – | – | – | – | – | – | – | – | CC(C)(C)OC(=O)N[C@@H](Cc1ccccc1)[C@@H](O)CC(=O)N[C@@H](Cc1ccccc1)C(=O)O |
| – | soluble | – | – | – | – | – | – | – | inactive | Active | inactive | 6.95 | inactive | 6.92 | COC(=O)[C@H](Cc1ccccc1)NC(=O)C[C@H](O)[C@H](Cc1ccccc1)NC(=O)OC(C)(C)C |
| – | soluble | – | – | – | – | – | – | – | inactive | Active | inactive | 6.94 | inactive | 6.89 | COC(=O)[C@@H](NC(=O)C[C@H](O)[C@H](Cc1ccccc1)NC(=O)OC(C)(C)C)C(C)C |
| – | Insoluble | – | – | – | inactive | inactive | inactive | inactive | – | – | – | – | – | – | CC(C)(C)OC(=O)N[C@@H](Cc1ccccc1)[C@@H](O)CC(=O)N1CCC[C@H]1C(=O)N[C@H]1CO[C@H]2[C@@H]1OC[C@H]2OCc1ccccc1 |
| – | soluble | – | – | – | – | – | – | – | inactive | Active | inactive | 6.91 | inactive | 6.89 | COC(=O)[C@@H]1CCCN1C(=O)C[C@H](O)[C@H](Cc1ccccc1)NC(=O)OC(C)(C)C |
| – | Insoluble | – | – | – | inactive | inactive | inactive | inactive | – | – | – | – | – | – | CC(C)(C)OC(=O)N[C@@H](Cc1ccccc1)[C@@H](O)CC(=O)N[C@@H](Cc1ccccc1)C(=O)N[C@H]1CO[C@H]2[C@@H]1OC[C@H]2OCc1ccccc1 |
